Assay results taken from the RNAGym collection of RNA variant scans (doi:10.1126/science.aae0568).
Variants at the floor of the assay were thinned out.

B1: tRNA (parent)
chain: GUUCCGUUGGCGUAAUGGUAACGCGUCUCCCUCCUAAGGAGAAGACUGCGGGUUCGAGUCCCGUACGGAACG

Variants of: B1
Assay: yeast fitness relative to wild type (ratio to wild type); higher = fitter; tRNA-Arg(CCU), competitive growth, 37 C, YPD
How it was run: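 Gene amplicons from the start population and from each of six end populations were read by 100-nucleotide paired-end sequencing. Those end populations came from pooled Saccharomyces cerevisiae strains carrying tRNA-Arg(CCU) gene variants at the native locus, competed in YPD at 37°C for 24 hours. Fitness relative to wild type was worked out from changes in genotype frequencies. Genotypes needed ≥ 100 starting reads, and estimates < 0.5 were set to 0.5.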
A14G A20C C22G C29U A69U gave a yeast fitness of at most 0.5. Variant U8C C27U A70G has a yeast fitness of 0.738. G18C A43C C62A gave a yeast fitness of at most 0.5. Variant C31A G68A has a yeast fitness of 0.694. C30A U59G A69G gave a yeast fitness of 0.599. For C5G G17A G18A A57C, the yeast fitness was 0.554. For U3C U16G C30U C33U U47C, the yeast fitness was at most 0.5. For G6C A57U C62U, the yeast fitness was at most 0.5. Work on C34U G67A G68C yielded a yeast fitness of 0.653. With G10C C33U G48C the yeast fitness was at most 0.5. Variant G25A G50A C55A C66A has a yeast fitness of at most 0.5. With C4A C5G C60U C62U the yeast fitness was at most 0.5. In the case of U8C A14G A20U C30G A37G G44A, the yeast fitness is reported as at most 0.5. Variant C11U U35A G38A C61A has a yeast fitness of at most 0.5. With G6A G23C C30G G39C the yeast fitness was at most 0.5. For C5G C34G C66U, the yeast fitness was at most 0.5. G12U A37G C66U gave a yeast fitness of 0.614. A36G A37G G58C showed a yeast fitness of 0.649. U16A A21U C27U A40U A65U A70C gave a yeast fitness of at most 0.5. Work on G9A G38C G41C U54A yielded a yeast fitness of at most 0.5. In the case of C5U A14C A15U G17A U26C A42U A45C G63C G68U, the yeast fitness is reported as at most 0.5. C4U C27U U53G gave a yeast fitness of at most 0.5. Variant U32C A45U C49G C55G G67C has a yeast fitness of at most 0.5. With A14C G68A the yeast fitness was 0.712. Variant U19A G48C has a yeast fitness of 0.861. C11U U13C C27G A69C showed a yeast fitness of at most 0.5. Variant U28G C31U A69U has a yeast fitness of 0.524. G50C G58A C66U gave a yeast fitness of 0.538. Work on U2C C11G C46A A57U yielded a yeast fitness of at most 0.5. For C27G A42C A70U, the yeast fitness was at most 0.5. In the case of C33U A42C C55G G68C, the yeast fitness is reported as at most 0.5. With A15U C34A A40U G52A G68A the yeast fitness was at most 0.5. For U2A U19A, the yeast fitness was 0.931. With C4U C11A U26G G50C the yeast fitness was 0.536. Work on C5A G44A yielded a yeast fitness of 0.716. Variant G6A A15C A20U C29U has a yeast fitness of at most 0.5. For C31G C34U G56A G58C, the yeast fitness was at most 0.5. C11U C27G C62U A65U gave a yeast fitness of at most 0.5. With C5A U35G G41A G56A C66U the yeast fitness was at most 0.5. Work on U26G C34U G44C G56A yielded a yeast fitness of at most 0.5. U16C A21G A40C A42U C46U C49U G51A A70G gave a yeast fitness of at most 0.5. G51A G52A showed a yeast fitness of 0.571. In the case of A21C C22A C30U G48C, the yeast fitness is reported as at most 0.5. With C24G U26C C31U U54C the yeast fitness was 0.934. For C5G C66U, the yeast fitness was 0.74. For U7G C49A C61U G67C, the yeast fitness was at most 0.5. U7A U28C C62G gave a yeast fitness of at most 0.5. For C22A G51C C60U, the yeast fitness was at most 0.5. U28A U35C showed a yeast fitness of 0.753. Work on A14U C29U A37U A69U yielded a yeast fitness of at most 0.5. Work on C5A A15U G38C G39A A43C C60G A65C yielded a yeast fitness of at most 0.5. C46U G51A C66U gave a yeast fitness of 0.778. Variant U16C C31G A36U C60G has a yeast fitness of 0.694. Work on C11U A20G C24G G63C yielded a yeast fitness of at most 0.5. Variant C4G C22U G68C has a yeast fitness of at most 0.5. Variant C34U A36G A40U has a yeast fitness of at most 0.5. U3C C60A showed a yeast fitness of 0.619. Variant G9A C11U has a yeast fitness of 0.928. For G48A C66A G67A, the yeast fitness was at most 0.5. C5G G18A C27G C30U C31G gave a yeast fitness of at most 0.5. G6C C49U U53A C66U A70U gave a yeast fitness of at most 0.5. For C5U U28G A42C, the yeast fitness was at most 0.5. For G12A A21U C55U C62G, the yeast fitness was at most 0.5. U13A A42C A70U gave a yeast fitness of 0.671. Variant C22U C33G C34A A43C C55U has a yeast fitness of at most 0.5. Work on C4G G67A A70G yielded a yeast fitness of 0.665. In the case of G9A C55U A70G, the yeast fitness is reported as 0.536. G52A G68C gave a yeast fitness of 0.744. With C62G G68A the yeast fitness was 0.56. Work on C5A C24G U26A C29G U32A C49U yielded a yeast fitness of at most 0.5. A14C U19A A45U gave a yeast fitness of at most 0.5. U16A G48A C61U showed a yeast fitness of 0.706. With U2G C61U the yeast fitness was 0.88. In the case of C24A G38C G48C, the yeast fitness is reported as at most 0.5. Variant U7C C29G C49U U64A G68A has a yeast fitness of at most 0.5. Variant A14G C62A has a yeast fitness of 0.533. G18C A40C C61U showed a yeast fitness of at most 0.5. C5G C11A A21G gave a yeast fitness of 0.581. With U3C C22G C62U the yeast fitness was 0.64. U19C C22G C24A G39C A45C U47C showed a yeast fitness of 0.721. Variant C5U A14U C30U G39C C60A has a yeast fitness of at most 0.5. Variant G12C G25A A45C has a yeast fitness of 0.543. C29U A40U showed a yeast fitness of 0.836.
